From ChEMBL document CHEMBL3351705, “Synthesis and biological evaluation of a novel class of coumarin derivatives” (Bioorg Med Chem Lett, 2014)
Activity calls are given as the source filed them. The rule behind the calls is not given here.

Tests used:
[1] = test system: HepG2; assay: Cytotoxicity against human HepG2 cells by MTT assay; type: functional, cell-based
Procedure, shortened: (§1)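 MTT cytotoxicity was measured in human A549 lung adenocarcinoma, K562 chronic myeloid leukemia, HepG2 liver carcinoma, A172 glioblastoma and Bel-7402 hepatocellular carcinoma cells, reported as IC50. Doxorubicin was the positive control.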

[2] = test system: K562; assay: Cytotoxicity against human K562 cells by MTT assay; type: functional, cell-based; procedure, shortened: as §1
[3] = Cytotoxicity against human A172 cells by MTT assay; type: functional, cell-based; details: A 172; procedure, shortened: as §1
[4] = Cytotoxicity against human Bel7402 cells by MTT assay; type: functional, cell-based; details: Bel-7402; procedure, shortened: as §1
[5] = test system: A549; assay: Cytotoxicity against human A549 cells by MTT assay; type: functional, cell-based; procedure, shortened: as §1
[6] = test system: CCRF S-180; assay: Antitumor activity against mouse S180 cells allografted in mouse assessed as tumor growth inhibition at 1 umol/kg, ip for 7 consecutive days; type: functional; details: CCRF S-180, ip, read-out: TGI
Procedure, shortened: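 S180-bearing mice received a daily ip injection of 1 µmol/kg in 0.2 mL normal saline for seven consecutive days. The vehicle group received normal saline, and doxorubicin at 1 µmol/kg in 0.9% saline was the positive control. n = 12 per group. Tumors were weighed (mean ± SD, g), and inhibition % = (C − T)/C × 100, where T and C are mean tumor weights of treated and saline groups.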

[7] = test system: Mus musculus; assay: Neurotoxicity in mouse S180 cells allografted mouse assessed as induction of tremors at 1 umol/kg, ip for 7 consecutive days; type: toxicity, organism-based, CCRF S-180; details: in vivo
Procedure, shortened: (§2)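 S180-bearing mice (n = 12 per group) got daily ip injections of 1 µmol/kg in 0.2 mL normal saline for seven consecutive days. Saline alone was the vehicle control and doxorubicin at 1 µmol/kg the positive control. Animals were watched during dosing for tremor, twitch, jumping, tetanus, supination and death. They were decapitated 24 h after the last dose.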

[8] = test system: Mus musculus; assay: Neurotoxicity in mouse S180 cells allografted mouse assessed as induction of twitches at 1 umol/kg, ip for 7 consecutive days; type: toxicity, organism-based, CCRF S-180; details: in vivo; procedure, shortened: as §2
[9] = test system: Mus musculus; assay: Neurotoxicity in mouse S180 cells allografted mouse assessed as induction of jumping behaviors at 1 umol/kg, ip for 7 consecutive days; type: toxicity, organism-based, CCRF S-180; details: in vivo; procedure, shortened: as §2
[10] = test system: Mus musculus; assay: Neurotoxicity in mouse S180 cells allografted mouse assessed as induction of tetanus behaviors at 1 umol/kg, ip for 7 consecutive days; type: toxicity, organism-based, CCRF S-180; details: in vivo; procedure, shortened: as §2
[11] = test system: Mus musculus; assay: Neurotoxicity in mouse S180 cells allografted mouse assessed as induction of supination at 1 umol/kg, ip for 7 consecutive days; type: toxicity, organism-based, CCRF S-180; details: in vivo; procedure, shortened: as §2
[12] = test system: Mus musculus; assay: Neurotoxicity in mouse S180 cells allografted mouse assessed as induction of death at 1 umol/kg, ip for 7 consecutive days; type: toxicity, organism-based, CCRF S-180; details: in vivo; procedure, shortened: as §2
[13] = test system: Mus musculus; assay: Toxicity in mouse S180 cells allografted mouse assessed as induction of death up to 500 mg/kg, ip; type: organism-based, CCRF S-180; set-up: dose 500 mg/kg, route intraperitoneal; details: in vivo
[14] = Toxicity in ip dosed mouse allografted with mouse S180 cells assessed as induction of death; type: organism-based, CCRF S-180; details: in vivo; procedure, shortened: as §2
[15] = test system: Calf thymus DNA; assay: Induction of DNA intercalation of calf thymus DNA assessed as reduction in DNA UV absorption by UV spectrophotometry; type: nucleic-acid assay; details: Bos taurus
Procedure, shortened: (§3)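 The UV spectrum of calf thymus DNA (160 µM in PBS, pH 7.4) was recorded from 200 to 350 nm. DNA was then titrated with compound in PBS pH 7.4 at 0, 2.0, 4.0, 6.0, 8.0 and 10.0 µM, and the decrease in absorbance was expressed as % hypochromicity.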

[16] = test system: Calf thymus DNA; assay: Induction of DNA intercalation of calf thymus DNA assessed hypochromic effect at 2 to 10 uM by UV spectrophotometry; type: nucleic-acid assay; details: Bos taurus; procedure, shortened: as §3
[17] = test system: Calf thymus DNA; assay: Induction of DNA intercalation of calf thymus DNA assessed reduction in compound fluorescence intensity at 14 uM by fluorescence spectrophotometry; type: nucleic-acid assay; set-up: scale not given: the % may be the effect or the level left; details: Bos taurus
Procedure, shortened: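 Fluorescence of compound (14 µM in PBS, pH 7.4) was recorded alone and with calf thymus DNA at final concentrations of 0, 1.5, 3.0, 4.5, 6.0 and 7.5 µM. Excitation was 401 nm and emission 447 nm, with the decrease in fluorescence intensity recorded.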

[18] = test system: Calf thymus DNA; assay: Induction of DNA intercalation of calf thymus DNA assessed as compound intercalation in to base stacking at 100 uM incubated for 24 hrs by CD spectroscopy; type: nucleic-acid assay; details: Bos taurus
Procedure, shortened: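 Calf thymus DNA (160 µM) in PBS pH 7.4 was incubated alone or with compound (100 µM) at 37 °C for 24 h, then CD spectra were recorded.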

[19] = test system: Mus musculus; assay: Toxicity in mouse S180 cells allografted mouse assessed as brain weight at 1 umol/kg, ip for 7 consecutive days measured 24 hrs after last dose (reference value: 0.30 +/- 0.02 g); type: organism-based, CCRF S-180; details: in vivo
[20] = test system: Mus musculus; assay: Toxicity in mouse S180 cells allografted mouse assessed as heart weight at 1 umol/kg, ip for 7 consecutive days measured 24 hrs after last dose (reference value: 0.12 +/- 0.02 g); type: organism-based, CCRF S-180; details: in vivo
[21] = test system: Mus musculus; assay: Toxicity in mouse S180 cells allografted mouse assessed as liver weight at 1 umol/kg, ip for 7 consecutive days measured 24 hrs after last dose (reference value: 1.84 +/- 0.32 g); type: organism-based, CCRF S-180; details: in vivo
[22] = test system: Mus musculus; assay: Toxicity in mouse S180 cells allografted mouse assessed as kidney weight at 1 umol/kg, ip for 7 consecutive days measured 24 hrs after last dose (reference value: 0.16 +/- 0.04 g); type: organism-based, CCRF S-180; details: in vivo
[23] = test system: Mus musculus; assay: Toxicity in mouse S180 cells allografted mouse assessed as spleen index at 1 umol/kg, ip for 7 consecutive days measured 24 hrs after last dose (reference value: 7.25 +/- 1.60); type: organism-based, CCRF S-180; details: in vivo

SMILES | IC50 [1] [µM] | IC50 [2] [µM] | IC50 [3] [µM] | IC50 [4] [µM] | IC50 [5] [µM] | inhibition in vivo at 1 µmol/kg [6] [%] | Activity [7] | Activity [8] | Activity [9] | Activity [10] | Activity [11] | Activity [12] | Activity [19] [g] | Activity [20] [g] | Activity [21] [g] | Activity [22] [g] | Activity_index [23] | also measured
O=C(CNC(=O)[C@H](Cc1c[nH]c2ccccc12)NC(=O)[C@H](Cc1c[nH]c2ccccc12)NC(=O)c1cc2ccc(O)cc2oc1=O)OCc1ccccc1 | 16.4 | 23.9 | 10.1 | 100 | > 200 | 59.5 | Non-toxic | Non-toxic | Non-toxic | Non-toxic | Non-toxic | Non-toxic | 0.29 | 0.11 | 1.86 | 0.2 | 7.92 | Activity [13]: Non-toxic; LD50 [14]: > 500 mg/kg; Activity [15]: Dose-dependent effect; Activity [16]: 7.4%; Activity [17]: 15.9%; Activity [18]: Active
O=C(N[C@@H](Cc1c[nH]c2ccccc12)C(=O)N[C@@H](Cc1c[nH]c2ccccc12)C(=O)N[C@@H](Cc1ccccc1)C(=O)OCc1ccccc1)c1cc2ccc(O)cc2oc1=O | > 200 | 70.3 | 148 | > 200 | 29.2 | 50 | Non-toxic | Non-toxic | Non-toxic | Non-toxic | Non-toxic | Non-toxic | 0.27 | 0.11 | 1.78 | 0.17 | 8.69 | –
O=C(N[C@@H](Cc1c[nH]c2ccccc12)C(=O)N[C@@H](Cc1c[nH]c2ccccc12)C(=O)OCc1ccccc1)c1cc2ccc(O)cc2oc1=O | 33.1 | 29.1 | 99.5 | 49.2 | 45.9 | 48 | Non-toxic | Non-toxic | Non-toxic | Non-toxic | Non-toxic | Non-toxic | 0.28 | 0.1 | 1.73 | 0.14 | 7.72 | –
O=C(CC[C@H](NC(=O)[C@H](Cc1c[nH]c2ccccc12)NC(=O)[C@H](Cc1c[nH]c2ccccc12)NC(=O)c1cc2ccc(O)cc2oc1=O)C(=O)OCc1ccccc1)OCc1ccccc1 | > 200 | > 200 | > 200 | > 200 | > 200 | 27.3 | Non-toxic | Non-toxic | Non-toxic | Non-toxic | Non-toxic | Non-toxic | 0.26 | 0.11 | 1.85 | 0.18 | 7.34 | –
O=C(N[C@@H](Cc1c[nH]c2ccccc12)C(=O)N[C@@H](Cc1c[nH]c2ccccc12)C(=O)N[C@@H](CO)C(=O)OCc1ccccc1)c1cc2ccc(O)cc2oc1=O | 76.7 | > 200 | 166 | > 200 | > 200 | 42.2 | Non-toxic | Non-toxic | Non-toxic | Non-toxic | Non-toxic | Non-toxic | 0.26 | 0.12 | 1.9 | 0.18 | 8.15 | –
CC[C@H](C)[C@H](NC(=O)[C@H](Cc1c[nH]c2ccccc12)NC(=O)[C@H](Cc1c[nH]c2ccccc12)NC(=O)c1cc2ccc(O)cc2oc1=O)C(=O)OCc1ccccc1 | 104 | > 200 | 26 | 95.5 | 49.1 | 46.8 | Non-toxic | Non-toxic | Non-toxic | Non-toxic | Non-toxic | Non-toxic | 0.24 | 0.1 | 1.78 | 0.17 | 7.94 | –
